Consider 4 molecules from ChEMBL document CHEMBL1275473, “Activities of ceftobiprole, linezolid, vancomycin, and daptomycin against community-associated and hospital-associated methicillin-resistant Staphylococcus aureus” (2008).

In general, MIC50 refers to an inhibitory concentration at the 50% level, which refers to growth in some studies and to a panel of isolates in others. A word on the MIC90: it is an inhibitory concentration at the 90% level, which refers to growth in some studies and to a panel of isolates in others. Usually MBC stands for the smallest concentration meeting the test's criterion for killing.

Values after ≈ are worked out from the molar mass of the structure shown.

Type in all cases: functional
The subject of test [1] is Staphylococcus aureus. As to the kind of experiment: Bactericidal activity against hospital-acquired methicillin-resistant Staphylococcus aureus selected at 4 times MIC after 24 hrs by time kill analysis. The procedure, abridged: (§1)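 Time-kill in triplicate on four randomly selected isolates per group. Start inoculum ~10^6 CFU/ml, drug at 4× MIC; serum arm has 50% human serum. Sampled over 0–24 h, diluted in cold 0.9% NaCl, spiral-plated; detection limit 2 log10 CFU/ml. Bactericidal means ≥3-log10 reduction. T99.9 by linear regression or visual inspection.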

Test [2] has as its system Staphylococcus aureus. As to the kind of experiment: Antimicrobial activity against hospital-acquired methicillin-resistant Staphylococcus aureus by broth microdilution method in presence of 50% human serum. The procedure, abridged: (§2)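 Broth microdilution per CLSI, in duplicate, with 50% human serum added. Mueller-Hinton broth with 50 mg/liter calcium and 12.5 mg/liter magnesium. Run on 20 randomly chosen isolates, 10 CA-MRSA and 10 HA-MRSA.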

The subject of test [3] is Staphylococcus aureus. As to the kind of experiment: Bactericidal activity against community-acquired methicillin-resistant Staphylococcus aureus by broth microdilution method in presence of 50% human serum. The procedure, abridged: (§3)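 MBC with 50% human serum on 10 CA-MRSA and 10 HA-MRSA isolates. Mueller-Hinton broth with 50 mg/liter calcium and 12.5 mg/liter magnesium. Aliquots from clear wells were plated onto tryptic soy agar.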
(In general: Broth dilution looks for growth in wells or tubes with falling amounts of substance.)

For test [4], the system named is Staphylococcus aureus. Briefly: Bactericidal activity against community-acquired methicillin-resistant Staphylococcus aureus by broth microdilution method. The conditions noted are these: for MBC: Staphylococcus aureus. The procedure, abridged: (§4)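 MBC read after CLSI broth microdilution in duplicate. Mueller-Hinton broth with 25 mg/liter calcium and 12.5 mg/liter magnesium; for daptomycin, 50 mg/liter calcium. 5-μl aliquots from clear wells were plated onto tryptic soy agar.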

Test [5] deals with Staphylococcus aureus. As to the kind of experiment: Antimicrobial activity against community-acquired methicillin-resistant Staphylococcus aureus by broth microdilution method. The procedure, abridged: (§5)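 Broth microdilution in duplicate per CLSI guidelines on clinical CA-/HA-MRSA isolates (100 each, Detroit Medical Center). Mueller-Hinton broth with 25 mg/liter calcium and 12.5 mg/liter magnesium; for daptomycin, 50 mg/liter calcium and 12.5 mg/liter magnesium.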

Test [6] relates to Staphylococcus aureus. Briefly: Bactericidal activity against community-acquired methicillin-resistant Staphylococcus aureus selected at 4 times MIC after 24 hrs by time kill analysis in presence of 50% human serum. The procedure, abridged:
as §1

For test [7], the system named is Staphylococcus aureus. As to the kind of experiment: Bactericidal activity against community-acquired methicillin-resistant Staphylococcus aureus selected at 4 times MIC after 24 hrs by time kill analysis. The procedure, abridged: as §1
The test system of test [8] is Staphylococcus aureus. Briefly: Antimicrobial activity against community-acquired methicillin-resistant Staphylococcus aureus by broth microdilution method in presence of 50% human serum. The procedure, abridged:
as §2

The test system of test [9] is Staphylococcus aureus. As to the kind of experiment: Bactericidal activity against hospital-acquired methicillin-resistant Staphylococcus aureus by broth microdilution method. The conditions noted are these: for MBC: Staphylococcus aureus. The procedure, abridged:
as §4

The test system of test [10] is Staphylococcus aureus. As to the kind of experiment: Antimicrobial activity against hospital-acquired methicillin-resistant Staphylococcus aureus by broth microdilution method. The procedure, abridged: as §5
Test [11] has as its system Staphylococcus aureus. Briefly: Bactericidal activity against hospital-acquired methicillin-resistant Staphylococcus aureus by broth microdilution method in presence of 50% human serum. The procedure, abridged: as §3
The test system of test [12] is Staphylococcus aureus. As to the kind of experiment: Bactericidal activity against hospital-acquired methicillin-resistant Staphylococcus aureus selected at 4 times MIC after 24 hrs by time kill analysis in presence of 50% human serum. The procedure, abridged:
as §1

For test [13], the system named is Staphylococcus aureus. As to the kind of experiment: Bactericidal activity against community-acquired methicillin-resistant Staphylococcus aureus selected at MIC after 24 hrs by time kill analysis. The procedure, abridged: (§6)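 Time-kill at 0.5× or 1× MIC, alone and combined with tobramycin. Start inoculum ~10^6 CFU/ml, triplicate, sampled over 0–24 h and spiral-plated; detection limit 2 log10 CFU/ml. Bactericidal means ≥3-log10 CFU/ml reduction. Synergy means ≥2-log10 more killing at 24 h than the best single drug.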

In test [14] the test system is Staphylococcus aureus. As to the kind of experiment: Bactericidal activity against community-acquired methicillin-resistant Staphylococcus aureus selected at 0.5 times MIC after 24 hrs by time kill analysis. The procedure, abridged: as §6
Test [15] deals with Staphylococcus aureus. As to the kind of experiment: Bactericidal activity against hospital-acquired methicillin-resistant Staphylococcus aureus selected at 0.5 times MIC after 24 hrs by time kill analysis. The procedure, abridged:
as §6

For test [16], the system named is Staphylococcus aureus. Briefly: Bactericidal activity against hospital-acquired methicillin-resistant Staphylococcus aureus selected at MIC after 24 hrs by time kill analysis. The procedure, abridged:
as §6

For `CCCCCCCCCC(=O)N[C@@H](Cc1c[nH]c2ccccc12)C(=O)N[C@H](CC(N)=O)C(=O)N[C@@H](CC(=O)O)C(=O)N[C@@H]1C(=O)NCC(=O)N[C@@H](CCCN)C(=O)N[C@@H](CC(=O)O)C(=O)N[C@H](C)C(=O)N[C@@H](CC(=O)O)C(=O)NCC(=O)N[C@H](CO)C(=O)N[C@@H]([C@H](C)CC(=O)O)C(=O)N[C@@H](CC(=O)c2ccccc2N)C(=O)O[C@@H]1C`, the T99.9% was determined as 1.6 h with Staphylococcus aureus [1], 2.2 h in the test on Staphylococcus aureus [6], 1.6 h in the test on Staphylococcus aureus [7] and 2.1 h in the test with Staphylococcus aureus [12]. The MIC50 came out at 0.5 mg/L in the test with Staphylococcus aureus [2], 0.25 mg/L (≈ 0.154 µM) against Staphylococcus aureus [5], 1 mg/L in the test with Staphylococcus aureus [8] and 0.25 mg/L (≈ 0.154 µM) in the test on Staphylococcus aureus [10]. The MIC90 was 1 mg/L in the test on Staphylococcus aureus [2], 0.5 mg/L (≈ 0.309 µM) with Staphylococcus aureus [5], 1 mg/L with Staphylococcus aureus [8] and 0.5 mg/L (≈ 0.309 µM) against Staphylococcus aureus [10]. Also, the MBC50 in the test with Staphylococcus aureus [3] is 1 mg/L; in the test on Staphylococcus aureus [4], 0.25 mg/L (≈ 0.154 µM); against Staphylococcus aureus [9], 0.25 mg/L (≈ 0.154 µM); with Staphylococcus aureus [11], 1 mg/L. Moreover, the MBC90 in the test on Staphylococcus aureus [3] was determined as 1 mg/L; with Staphylococcus aureus [4], 0.5 mg/L (≈ 0.309 µM); in the test with Staphylococcus aureus [9] it was 1 mg/L (≈ 0.617 µM); in the test on Staphylococcus aureus [11], 1 mg/L. The MBC was 0.5 mg/L with Staphylococcus aureus [3] (Staphylococcus aureus), 0.125 mg/L (≈ 0.0771 µM) against Staphylococcus aureus [4], 0.125 mg/L (≈ 0.0771 µM) with Staphylococcus aureus [9] and 0.5 mg/L in the test on Staphylococcus aureus [11] (Staphylococcus aureus).

As for `Nc1nc(/C(=N/O)C(=O)N[C@@H]2C(=O)N3C(C(=O)O)=C(/C=C4\CCN([C@@H]5CCNC5)C4=O)CS[C@H]23)ns1` [CEFTOBIPROLE], the T99.9% came out at 11.8 h in the test on Staphylococcus aureus [1]; 8 h in the test with Staphylococcus aureus [7]; 8.6 h in the test on Staphylococcus aureus [13]; 14.2 h in the test on Staphylococcus aureus [14]; 14.2 h with Staphylococcus aureus [15]; 8.6 h with Staphylococcus aureus [16]. Moreover, the MBC50 against Staphylococcus aureus [4] and in the test on Staphylococcus aureus [9] was 2 mg/L (≈ 3.74 µM) each time. The MBC90 in the test with Staphylococcus aureus [4] and against Staphylococcus aureus [9] was 4 mg/L (≈ 7.48 µM) each time. The MBC in the test with Staphylococcus aureus [4] and with Staphylococcus aureus [9] was 0.5 mg/L (≈ 0.935 µM) throughout. Moreover, the MIC50 with Staphylococcus aureus [5] and in the test on Staphylococcus aureus [10] was 1 mg/L (≈ 1.87 µM) in each case. In addition, the MIC90 in the test on Staphylococcus aureus [5] and in the test with Staphylococcus aureus [10] was 2 mg/L (≈ 3.74 µM) throughout.

On to `CC(=O)NC[C@H]1CN(c2ccc(N3CCOCC3)c(F)c2)C(=O)O1` [LINEZOLID], for which, in the test on Staphylococcus aureus [4], the MBC50 amounted to 8 mg/L (≈ 23.7 µM), the MBC90 worked out at 32 mg/L (≈ 94.9 µM) and the MBC was 2 mg/L (≈ 5.93 µM). In the test with Staphylococcus aureus [5], this molecule came in with an MIC50 of 2 mg/L (≈ 5.93 µM) and an MIC90 of 4 mg/L (≈ 11.9 µM). For the same molecule, in the test on Staphylococcus aureus [9], the MBC50 was determined as 16 mg/L (≈ 47.4 µM), the MBC90 was determined as 64 mg/L (≈ 190 µM) and the MBC stood at 1 mg/L (≈ 2.96 µM). Further, in the test on Staphylococcus aureus [10], the MIC50 worked out at 2 mg/L (≈ 5.93 µM) and the MIC90 was 4 mg/L (≈ 11.9 µM).

On to `CN[C@H](CC(C)C)C(=O)N[C@H]1C(=O)N[C@@H](CC(N)=O)C(=O)N[C@H]2C(=O)N[C@H]3C(=O)N[C@H](C(=O)N[C@H](C(=O)O)c4cc(O)cc(O)c4-c4cc3ccc4O)[C@H](O)c3ccc(c(Cl)c3)Oc3cc2cc(c3O[C@@H]2O[C@H](CO)[C@@H](O)[C@H](O)[C@H]2O[C@H]2C[C@](C)(N)[C@H](O)[C@H](C)O2)Oc2ccc(cc2Cl)[C@H]1O` [VANCOMYCIN], for which, in the test with Staphylococcus aureus [1], the T99.9% turned out to be 8.6 h. In the test with Staphylococcus aureus [4], this molecule returned an MBC50 of 1 mg/L (≈ 0.69 µM), an MBC90 of 2 mg/L (≈ 1.38 µM) and an MBC of 0.5 mg/L (≈ 0.345 µM). In the test on Staphylococcus aureus [5], the MIC50 worked out at 1 mg/L (≈ 0.69 µM) and the MIC90 worked out at 1 mg/L (≈ 0.69 µM). This molecule also registered a T99.9% with Staphylococcus aureus [7] of 8.6 h. In the test with Staphylococcus aureus [9], this molecule showed an MBC50 of 1 mg/L (≈ 0.69 µM), an MBC90 of 2 mg/L (≈ 1.38 µM) and an MBC of 0.5 mg/L (≈ 0.345 µM). In the test with Staphylococcus aureus [10], this molecule displayed an MIC50 of 1 mg/L (≈ 0.69 µM) and an MIC90 of 2 mg/L (≈ 1.38 µM).
